ChEMBL document CHEMBL3576819, “Design, synthesis, biological evaluation and molecular docking studies of phenylpropanoid derivatives as potent anti-hepatitis B virus agents” (Eur J Med Chem, 2015)
One block for each molecule: values may come before it.

Assays:
Hepatitis B virus [1] = test: Antiviral activity against Hepatitis B virus infected in human HepG2.2.15 cells assessed as cell survival at 150 uM after 9 days (reference value: 100%); assay type: functional; settings: HepG2 2.2.15, 216 h
How it was run: (§1)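 HepG2.2.15 cells (MEM, 10% FBS, 380 µg/ml G418, 37 °C, 5% CO2) seeded at 1×10^5 cells/ml, cultured 24 h, then exposed to various drug concentrations; drug-containing medium renewed every 3 d. OD read at 450 nm after 9 days; percent cell death calculated; CC50 = concentration killing 50% of cells. Means of at least two experiments.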

Hepatitis B virus [2] = test: Antiviral activity against Hepatitis B virus infected in human HepG2.2.15 cells assessed as inhibition of HBsAg secretion at 37.5 uM after 6 days by ELISA; assay type: functional; settings: HepG2 2.2.15, 144 h
How it was run: (§2)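 HepG2.2.15 cells (MEM, 10% FBS, 380 µg/ml G418) seeded at 1×10^5 cells/ml, held 24 h at 37 °C, then treated with various drug concentrations; medium with drug renewed every 3 d for up to 9 d. Culture medium sampled on days 3, 6 and 9, stored at -20 °C, and assayed for secreted antigen. Lamivudine as positive control; IC50 = 50% inhibition of secretion; means of at least two experiments.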

Hepatitis B virus [3] = test: Antiviral activity against Hepatitis B virus infected in human HepG2.2.15 cells assessed as inhibition of HBeAg secretion at 37.5 uM after 9 days by ELISA; assay type: functional; settings: HepG2 2.2.15, 216 h; how it was run: as §2
Hepatitis B virus [4] = test: Antiviral activity against Hepatitis B virus infected in human HepG2.2.15 cells assessed as inhibition of HBeAg secretion at 37.5 uM after 6 days by ELISA; assay type: functional; settings: HepG2 2.2.15, 144 h; how it was run: as §2
Hepatitis B virus [5] = test: Antiviral activity against Hepatitis B virus infected in human HepG2.2.15 cells assessed as inhibition of HBsAg secretion at 37.5 uM after 9 days by ELISA; assay type: functional; settings: HepG2 2.2.15, 216 h; how it was run: as §2
Hepatitis B virus [6] = test: Antiviral activity against Hepatitis B virus infected in human HepG2.2.15 cells assessed as inhibition of HBeAg secretion at 75 uM after 3 days by ELISA; assay type: functional; settings: HepG2 2.2.15, 72 h; how it was run: as §2
Hepatitis B virus [7] = test: Antiviral activity against Hepatitis B virus infected in human HepG2.2.15 cells assessed as cell survival at 300 uM after 9 days (reference value: 100%); assay type: functional; settings: HepG2 2.2.15, 216 h; how it was run: as §1
Hepatitis B virus [8] = test: Antiviral activity against Hepatitis B virus infected in human HepG2.2.15 cells assessed as inhibition of HBsAg secretion at 300 uM after 9 days by ELISA; assay type: functional; settings: HepG2 2.2.15, 216 h; how it was run: as §2
Hepatitis B virus [9] = test: Antiviral activity against Hepatitis B virus infected in human HepG2.2.15 cells assessed as inhibition of HBeAg secretion at 150 uM after 3 days by ELISA; assay type: functional; settings: HepG2 2.2.15, 72 h; how it was run: as §2
Hepatitis B virus [10] = test: Antiviral activity against Hepatitis B virus infected in human HepG2.2.15 cells assessed as inhibition of HBsAg secretion by ELISA; assay type: functional, organism-based; settings: HepG2 2.2.15; how it was run: as §2
Hepatitis B virus [11] = test: Antiviral activity against Hepatitis B virus infected in human HepG2.2.15 cells assessed as inhibition of HBsAg secretion at 150 uM after 3 days by ELISA; assay type: functional; settings: HepG2 2.2.15, 72 h; how it was run: as §2
Hepatitis B virus [12] = test: Antiviral activity against Hepatitis B virus infected in human HepG2.2.15 cells assessed as inhibition of HBsAg secretion at 300 uM after 6 days by ELISA; assay type: functional; settings: HepG2 2.2.15, 144 h; how it was run: as §2
[13] = Selectivity index, ratio of CC50 for human HepG2.2.15 cells to IC50 for Hepatitis B virus infected in human HepG2.2.15 cells assessed as inhibition of HBsAg secretion; assay type: functional
How it was run: (§3)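 Selectivity index computed as CC50/IC50, with CC50 from cell death of HepG2.2.15 cells after 9 days of treatment (OD 450 nm) and IC50 from 50% inhibition of HBeAg or HBsAg secretion in the same cells; medium with drug renewed every 3 d.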

Hepatitis B virus [14] = test: Antiviral activity against Hepatitis B virus infected in human HepG2.2.15 cells assessed as inhibition of HBsAg secretion at 75 uM after 9 days by ELISA; assay type: functional; settings: HepG2 2.2.15, 216 h; how it was run: as §2
Hepatitis B virus [15] = test: Antiviral activity against Hepatitis B virus infected in human HepG2.2.15 cells assessed as inhibition of HBsAg secretion at 150 uM after 9 days by ELISA; assay type: functional; settings: HepG2 2.2.15, 216 h; how it was run: as §2
Hepatitis B virus [16] = test: Antiviral activity against Hepatitis B virus infected in human HepG2.2.15 cells assessed as inhibition of HBsAg secretion at 75 uM after 6 days by ELISA; assay type: functional; settings: HepG2 2.2.15, 144 h; how it was run: as §2
Hepatitis B virus [17] = test: Antiviral activity against Hepatitis B virus infected in human HepG2.2.15 cells assessed as inhibition of HBsAg secretion at 37.5 uM after 3 days by ELISA; assay type: functional; settings: HepG2 2.2.15, 72 h; how it was run: as §2
[18] = Cytotoxicity against human HepG2.2.15 cells assessed as cell death after 9 days by MTT assay; assay type: cell-based, HepG2 2.2.15; how it was run: as §1
Hepatitis B virus [19] = test: Antiviral activity against Hepatitis B virus infected in human HepG2.2.15 cells assessed as inhibition of HBeAg secretion by ELISA; assay type: functional, organism-based; settings: HepG2 2.2.15; how it was run: as §2
Hepatitis B virus [20] = test: Antiviral activity against Hepatitis B virus infected in human HepG2.2.15 cells assessed as inhibition of HBeAg secretion at 150 uM after 9 days by ELISA; assay type: functional; settings: HepG2 2.2.15, 216 h; how it was run: as §2
Hepatitis B virus [21] = test: Antiviral activity against Hepatitis B virus infected in human HepG2.2.15 cells assessed as cell survival at 75 uM after 9 days (reference value: 100%); assay type: functional; settings: HepG2 2.2.15, 216 h; how it was run: as §1
Hepatitis B virus [22] = test: Antiviral activity against Hepatitis B virus infected in human HepG2.2.15 cells assessed as inhibition of HBeAg secretion at 150 uM after 6 days by ELISA; assay type: functional; settings: HepG2 2.2.15, 144 h; how it was run: as §2
Hepatitis B virus [23] = test: Antiviral activity against Hepatitis B virus infected in human HepG2.2.15 cells assessed as inhibition of HBeAg secretion at 300 uM after 9 days by ELISA; assay type: functional; settings: HepG2 2.2.15, 216 h; how it was run: as §2
Hepatitis B virus [24] = test: Antiviral activity against Hepatitis B virus infected in human HepG2.2.15 cells assessed as inhibition of HBeAg secretion at 37.5 uM after 3 days by ELISA; assay type: functional; settings: HepG2 2.2.15, 72 h; how it was run: as §2
Hepatitis B virus [25] = test: Antiviral activity against Hepatitis B virus infected in human HepG2.2.15 cells assessed as inhibition of HBeAg secretion at 300 uM after 6 days by ELISA; assay type: functional; settings: HepG2 2.2.15, 144 h; how it was run: as §2
Hepatitis B virus [26] = test: Antiviral activity against Hepatitis B virus infected in human HepG2.2.15 cells assessed as inhibition of HBsAg secretion at 150 uM after 6 days by ELISA; assay type: functional; settings: HepG2 2.2.15, 144 h; how it was run: as §2
Hepatitis B virus [27] = test: Antiviral activity against Hepatitis B virus infected in human HepG2.2.15 cells assessed as inhibition of HBsAg secretion at 300 uM after 3 days by ELISA; assay type: functional; settings: HepG2 2.2.15, 72 h; how it was run: as §2
[28] = Selectivity index, ratio of CC50 for human HepG2.2.15 cells to IC50 for Hepatitis B virus infected in human HepG2.2.15 cells assessed as inhibition of HBeAg secretion; assay type: functional; how it was run: as §3
Hepatitis B virus [29] = test: Antiviral activity against Hepatitis B virus infected in human HepG2.2.15 cells assessed as inhibition of HBeAg secretion at 300 uM after 3 days by ELISA; assay type: functional; settings: HepG2 2.2.15, 72 h; how it was run: as §2
Hepatitis B virus [30] = test: Antiviral activity against Hepatitis B virus infected in human HepG2.2.15 cells assessed as inhibition of HBsAg secretion at 75 uM after 3 days by ELISA; assay type: functional; settings: HepG2 2.2.15, 72 h; how it was run: as §2
Hepatitis B virus [31] = test: Antiviral activity against Hepatitis B virus infected in human HepG2.2.15 cells assessed as cell survival at 37.5 uM after 9 days (reference value: 100%); assay type: functional; settings: HepG2 2.2.15, 216 h; how it was run: as §1
Hepatitis B virus [32] = test: Antiviral activity against Hepatitis B virus infected in human HepG2.2.15 cells assessed as inhibition of HBeAg secretion at 75 uM after 6 days by ELISA; assay type: functional; settings: HepG2 2.2.15, 144 h; how it was run: as §2
Hepatitis B virus [33] = test: Antiviral activity against Hepatitis B virus infected in human HepG2.2.15 cells assessed as inhibition of HBeAg secretion at 75 uM after 9 days by ELISA; assay type: functional; settings: HepG2 2.2.15, 216 h; how it was run: as §2

IC50 (Hepatitis B virus [10]): 191 µM | IC50 (Hepatitis B virus [19]): 202 µM
SMILES: COc1ccc(/C=C/C(=O)O/N=C/c2ccco2)cc1OC
viability at 150 µM (Hepatitis B virus [1]): 114% | inhibition at 37.5 µM (Hepatitis B virus [2]): 20.8% | inhibition at 37.5 µM (Hepatitis B virus [3]): 27% | inhibition at 37.5 µM (Hepatitis B virus [4]): 20% | inhibition at 37.5 µM (Hepatitis B virus [5]): 21.2% | inhibition at 75 µM (Hepatitis B virus [6]): 18.2% | viability at 300 µM (Hepatitis B virus [7]): 103% | inhibition at 300 µM (Hepatitis B virus [8]): 55% | inhibition at 150 µM (Hepatitis B virus [9]): 30.4% | inhibition at 150 µM (Hepatitis B virus [11]): 39.7% | inhibition at 300 µM (Hepatitis B virus [12]): 53.8% | Ratio CC50/IC50 [13]: 3.26 | inhibition at 75 µM (Hepatitis B virus [14]): 39.4% | inhibition at 150 µM (Hepatitis B virus [15]): 47.3% | inhibition at 75 µM (Hepatitis B virus [16]): 36.5% | inhibition at 37.5 µM (Hepatitis B virus [17]): 19.9% | CC50 at 216 h [18]: 624 µM | inhibition at 150 µM (Hepatitis B virus [20]): 43.7% | viability at 75 µM (Hepatitis B virus [21]): 120% | inhibition at 150 µM (Hepatitis B virus [22]): 42% | inhibition at 300 µM (Hepatitis B virus [23]): 56.6% | inhibition at 37.5 µM (Hepatitis B virus [24]): 14.1% | inhibition at 300 µM (Hepatitis B virus [25]): 48.8% | inhibition at 150 µM (Hepatitis B virus [26]): 44.2% | inhibition at 300 µM (Hepatitis B virus [27]): 47.2% | Ratio CC50/IC50 [28]: 3.1 | inhibition at 300 µM (Hepatitis B virus [29]): 41.8% | inhibition at 75 µM (Hepatitis B virus [30]): 33.6% | viability at 37.5 µM (Hepatitis B virus [31]): 128% | inhibition at 75 µM (Hepatitis B virus [32]): 27.9% | inhibition at 75 µM (Hepatitis B virus [33]): 37.3%

IC50 (Hepatitis B virus [10]): 229 µM | IC50 (Hepatitis B virus [19]): 378 µM
SMILES: COc1ccc(/C=C/C(=O)O/N=C/c2cccs2)cc1OC
viability at 150 µM (Hepatitis B virus [1]): 98.7% | inhibition at 37.5 µM (Hepatitis B virus [2]): 19.8% | inhibition at 37.5 µM (Hepatitis B virus [3]): 18.6% | inhibition at 37.5 µM (Hepatitis B virus [4]): 8.58% | inhibition at 37.5 µM (Hepatitis B virus [5]): 20.5% | inhibition at 75 µM (Hepatitis B virus [6]): 7.04% | viability at 300 µM (Hepatitis B virus [7]): 97.7% | inhibition at 300 µM (Hepatitis B virus [8]): 55% | inhibition at 150 µM (Hepatitis B virus [9]): 11.8% | inhibition at 150 µM (Hepatitis B virus [11]): 40.7% | inhibition at 300 µM (Hepatitis B virus [12]): 52.6% | Ratio CC50/IC50 [13]: 2.51 | inhibition at 75 µM (Hepatitis B virus [14]): 29.3% | inhibition at 150 µM (Hepatitis B virus [15]): 42.8% | inhibition at 75 µM (Hepatitis B virus [16]): 29.6% | inhibition at 37.5 µM (Hepatitis B virus [17]): 17.4% | CC50 at 216 h [18]: 574 µM | inhibition at 150 µM (Hepatitis B virus [20]): 26.9% | viability at 75 µM (Hepatitis B virus [21]): 101% | inhibition at 150 µM (Hepatitis B virus [22]): 20.4% | inhibition at 300 µM (Hepatitis B virus [23]): 52.3% | inhibition at 37.5 µM (Hepatitis B virus [24]): 0.63% | inhibition at 300 µM (Hepatitis B virus [25]): 35.4% | inhibition at 150 µM (Hepatitis B virus [26]): 41.2% | inhibition at 300 µM (Hepatitis B virus [27]): 47.6% | Ratio CC50/IC50 [28]: 1.52 | inhibition at 300 µM (Hepatitis B virus [29]): 14.3% | inhibition at 75 µM (Hepatitis B virus [30]): 28.4% | viability at 37.5 µM (Hepatitis B virus [31]): 114% | inhibition at 75 µM (Hepatitis B virus [32]): 15.3% | inhibition at 75 µM (Hepatitis B virus [33]): 22.6%
